Source: PubChem
Hits are enriched below; roughly 2.4% of the tested compounds scored in any of these assays.
DNA FID counter – counter-screen for HCV NS3 helicase inhibitors: DNA intercalator displacement; DNA fluorescent intercalator displacement, fluorescence; inhibition, % at 7.9 µM; hit rate 0.17% among 290,000; AID 1845; in the data active = inhibition above about 37%;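 also: 0% = vehicle and 100% = reference compound; higher means more ethidium bromide displaced from hairpin DNA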
UBC13 inh – inhibitors of human UBC13 polyubiquitin chain formation. P61088. TR-FRET. inhibition, % at 20 µM. hit rate 0.47% among 330,000; in the data active = inhibition above about 45%, passing the limit was not always enough
Target sequence (P61088 whole entry, looked up): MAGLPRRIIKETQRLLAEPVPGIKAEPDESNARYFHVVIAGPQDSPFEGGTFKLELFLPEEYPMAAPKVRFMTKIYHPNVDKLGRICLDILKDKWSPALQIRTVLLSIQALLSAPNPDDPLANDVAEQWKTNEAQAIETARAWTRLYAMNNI
Apaf-1 inh – inhibitors of human Apaf-1 apoptosome; O14727; reconstituted apoptosome caspase-3 activity, DEVD-Rh110 fluorescence; inhibition, % at 20 µM; hit rate 0.71% among 330,000; AID 489030; active = inhibition of at least 40% at 20 µM;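 also: plate controls were DMSO wells for no effect and DEVD-CHO caspase inhibitor wells for full effect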
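Material: cell-free apoptosome with Apaf-1, procaspase-3 and caspase-9; Buffer or medium: Hepes pH 7.5 with detergent and BSA; Reagent: cytochrome c trigger plus (Z-DEVD)2-Rh110 caspase-3 substrate; Times: compound with Apaf-1, dATP, procaspase-3 30 min, then 50 min reaction, room temperature; Technique: Rh110 fluorescence intensity.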
TMEM16A act – activates or potentiates the mouse TMEM16A chloride channel; Q8BHY3; AID 623877; B-score at 10 µM; HEK293 TMEM16A/YFP-H148Q/I152L, iodide quench fluorescence; active compounds read low; hit rate 0.3% among 340,000;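 active = fluorescence-ratio B-score plate-corrected deviation score at least 3 library SD below zero, with starting fluorescence score within 5 deviations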;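 also: channel opened by trigger with iodide after compound preincubation; score built on the fluorescence ratio of max minus min over baseline; more negative score means more quench and so TMEM16A activation or potentiation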
ANO1 block – inhibitors of mouse TMEM16A calcium-activated chloride channel | Q8BHY3 | HEK293 TMEM16A/YFP iodide influx fluorescence, ionomycin | normalized B-score (activity score, 25-100; higher = stronger inhibition) at 10 µM | hit rate 1.2% among 310,000 | AID 588511;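 active = ratio plate-corrected score three or more library SD toward inhibition, starting fluorescence score within five deviations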;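 also: score derived from kinetic fluorescence span divided by baseline fluorescence per well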
Casp3 UBC13 ctr – caspase-3 inhibition (UBC13 counter-screen) | shares compounds with UBC13 inh | Recombinant caspase-3, Caspase-Glo 3/7 luminescence, 60 min | inhibition, % at 20 µM | hit rate 4% among 1,400 | AID 488856;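 active = mean inhibition across replicates above about 26%, limit read from the data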;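 also: plate controls were DMSO with caspase-3 for no effect and DMSO wells lacking enzyme for full effect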
Target sequence (P42574 whole entry, looked up): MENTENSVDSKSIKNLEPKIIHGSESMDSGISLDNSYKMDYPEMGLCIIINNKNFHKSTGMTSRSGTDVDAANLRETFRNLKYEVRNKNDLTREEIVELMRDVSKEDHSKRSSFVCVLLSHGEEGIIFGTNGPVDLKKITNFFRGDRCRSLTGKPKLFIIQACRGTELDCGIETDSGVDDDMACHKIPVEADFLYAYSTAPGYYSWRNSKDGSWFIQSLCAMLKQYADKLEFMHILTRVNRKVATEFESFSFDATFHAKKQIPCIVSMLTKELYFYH
UBC13 confirm – human UBC13 polyubiquitin inhibition, confirmed; shares compounds with UBC13 inh; UBC13 polyubiquitination, TR-FRET, biochemical; inhibition, % at 10 µM; hit rate 68% among 1,400; AID 488859; in the data active = inhibition above about 45%
* = called active by the depositor.

Results for NC(=O)c1nsc(C(=O)N(c2cccc(F)c2)C(C(=O)NC2CCCC2)c2ccco2)c1N (configuration not stated) ?
DNA FID counter: -17; UBC13 inh: 53*; Apaf-1 inh: 2; TMEM16A act: inactive; ANO1 block: inactive; Casp3 UBC13 ctr: -1; UBC13 confirm: 33

How did O=C(Cn1nc(CNc2ccc(Br)cc2)[n+]2c1CCCCC2)c1ccc([N+](=O)[O-])cc1 do in these assays?
DNA FID counter: 29; UBC13 inh: 52*; Apaf-1 inh: 25; TMEM16A act: inactive; ANO1 block: inactive; Casp3 UBC13 ctr: 0; UBC13 confirm: 46*

What do the screens show for `CN(CCNC(=O)C1CCN(c2ncnc3c2nc2n3CCCCC2)CC1)Cc1ccccc1`?
DNA FID counter: -2; UBC13 inh: 91*; Apaf-1 inh: -3; TMEM16A act: inactive; ANO1 block: inactive; Casp3 UBC13 ctr: -1; UBC13 confirm: 106*

Results for O=C1/C(=C/c2cccc([N+](=O)[O-])c2)CSc2ccc(Cl)cc21 ?
DNA FID counter: 4; UBC13 inh: 49*; Apaf-1 inh: -15; TMEM16A act: inactive; ANO1 block: inactive; Casp3 UBC13 ctr: 1; UBC13 confirm: 83*

Results for COc1ccc(NC(=S)NNC(=O)c2nnn(-c3ccccc3)c2C)cc1 ?
DNA FID counter: -11; UBC13 inh: 59*; Apaf-1 inh: 3; TMEM16A act: inactive; ANO1 block: inactive; Casp3 UBC13 ctr: -2; UBC13 confirm: 82*

How did CCC1(CC)Cc2ccccc2-c2[nH]c(=S)[nH]c(=O)c21 do in these assays?
UBC13 inh: 59*; Apaf-1 inh: 1; TMEM16A act: inactive; ANO1 block: inactive; Casp3 UBC13 ctr: 0; UBC13 confirm: 43

Results for C=CCn1c(CNC(=O)c2ccccc2F)nnc1SCc1nc2ccccc2c(=O)[nH]1 ?
DNA FID counter: 2; UBC13 inh: 1; Apaf-1 inh: -4; TMEM16A act: inactive; ANO1 block: inactive

What do the screens show for `C=CCNC(=O)C1CC1(c1ccc(C)cc1)c1ccc(C)cc1` (configuration not stated)?
DNA FID counter: -26; UBC13 inh: -5; Apaf-1 inh: 9; TMEM16A act: inactive; ANO1 block: inactive

What do the screens show for `C=CCNC(=S)Nc1sc2c(c1C(=O)OCC)CCN(C(=O)OCC)C2`?
DNA FID counter: -15; UBC13 inh: 50*; Apaf-1 inh: 15; TMEM16A act: inactive; ANO1 block: inactive; Casp3 UBC13 ctr: 3; UBC13 confirm: inconclusive

How did COc1ccccc1N(Cc1ccccc1)S(=O)(=O)c1cccc(C(=O)N2CCCCC2)c1 do in these assays?
UBC13 inh: 11; Apaf-1 inh: 20; TMEM16A act: inactive

Results for COc1cc(/C=N/NC(=O)c2cc[n+]([O-])cc2)ccc1O ?
DNA FID counter: -11; UBC13 inh: -14; Apaf-1 inh: -2; TMEM16A act: inactive; ANO1 block: inactive

Results for CCN(C(=O)COC(=O)c1cc(-c2ccccc2)nc2c1c(C)nn2-c1ccccc1)C1CCS(=O)(=O)C1 (configuration not stated) ?
DNA FID counter: 5; UBC13 inh: 52*; Apaf-1 inh: 19; TMEM16A act: inactive; ANO1 block: inactive; Casp3 UBC13 ctr: -3; UBC13 confirm: inconclusive

What do the screens show for `COc1cc(Cl)c(C)cc1NC(=O)COC(=O)c1cc[n+]([O-])cc1`?
DNA FID counter: -4; UBC13 inh: -5; Apaf-1 inh: 9; TMEM16A act: inactive; ANO1 block: inactive

What do the screens show for `Cc1c(C(=O)O)sc2nc(/C=C/c3cccc(O)c3)[nH]c(=O)c12`?
DNA FID counter: -6; UBC13 inh: 2; Apaf-1 inh: 3; TMEM16A act: inactive; ANO1 block: inactive

How did Cc1nn(Cc2ccc(Cl)cc2Cl)c(C)c1NC(=O)NC12CC3CC(CC(C3)C1)C2 do in these assays?
DNA FID counter: -32; UBC13 inh: -10; Apaf-1 inh: 17; TMEM16A act: inactive; ANO1 block: inactive

Results for C#CCOCCOCCOCCNc1nc(N2CCN(C(=O)[C@H](CCCCN)n3cc(CN)nn3)CC2)nc(N2CCN(C(=O)[C@H](CCCN=C(N)N)n3cc(C(N)[C@H](C)CC)nn3)CC2)n1 (some centres not stated) ?
UBC13 inh: 92*; Apaf-1 inh: 35; TMEM16A act: inactive; Casp3 UBC13 ctr: 2; UBC13 confirm: 103*

What do the screens show for `CCCNC(=O)CN1C(=O)NC(CC)(c2ccc(F)cc2)C1=O` (configuration not stated)?
DNA FID counter: -6; UBC13 inh: 8; Apaf-1 inh: -1; TMEM16A act: inactive; ANO1 block: inactive

What do the screens show for `Cc1ccc(/C=C(\NC(=O)c2ccc(C)cc2)C(=O)NCCCn2ccnc2)cc1`?
DNA FID counter: 4; UBC13 inh: -2; Apaf-1 inh: 7; TMEM16A act: inactive; ANO1 block: inactive

Results for COc1cc(/C=C/C(=O)O)cc(S(=O)(=O)Nc2ccc(S(=O)(=O)N3CCCCC3)cc2)c1OC ?
UBC13 inh: -14; Apaf-1 inh: 10; TMEM16A act: inactive

Results for c1ccc(-c2nnc3sc(Cc4cccs4)nn23)cc1 ?
DNA FID counter: -15; UBC13 inh: -13; Apaf-1 inh: 30; TMEM16A act: inactive; ANO1 block: inactive

Results for Cc1ccc(NC(=S)NCc2cccs2)cc1 ?
DNA FID counter: -1; UBC13 inh: 52*; Apaf-1 inh: -1; TMEM16A act: inactive; ANO1 block: inactive; Casp3 UBC13 ctr: 2; UBC13 confirm: 6

What do the screens show for `C#CCOCCOCCOCCNc1nc(N2CCN(C(=O)[C@H](CCCN=C(N)N)n3cc(C(N)[C@H](C)CC)nn3)CC2)nc(N2CCN(C(=O)[C@H](CCCN=C(N)N)n3cc(C(N)[C@@H](C)CC)nn3)CC2)n1` (some centres not stated)?
UBC13 inh: 74*; Apaf-1 inh: 36; TMEM16A act: inactive; Casp3 UBC13 ctr: -1; UBC13 confirm: 56*
